In ChEMBL document CHEMBL1152304, “Alteration of the bis-tetrahydrofuran core stereochemistries in asimicin can affect the cytotoxicity” (J Med Chem, 2008):

Key:
L1210 [1] = test: Cytotoxicity against mouse L1210 cells at 0.94 ug by disk diffusion assay; type: functional
How it was run: (§1)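 15 µL of sample dried overnight on 6.5 mm filter disk. Disk placed near edge of 60 mm dish of cells plated in soft agar, incubated 7-10 days. Zone of inhibition measured from disk edge to start of normal-sized colony formation, disk diameter taken as 200 units. Overly toxic samples diluted 1:4 or 1:10 and retested.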

MC-38 [2] = test: Cytotoxicity against mouse Colon 38 cells at 0.94 ug by disk diffusion assay; type: functional; how it was run: as §1
[3] = Cytotoxicity against human CFU-GM cells at 0.94 ug by disk diffusion assay; type: functional; how it was run: as §1
MC-38 [4] = test: Cytotoxicity against mouse Colon 38 cells at 60 ug by disk diffusion assay; type: functional; how it was run: as §1
MC-38 [5] = test: Cytotoxicity against mouse Colon 38 cells at 15 ug by disk diffusion assay; type: functional; how it was run: as §1
HCT-116 [6] = test: Cytotoxicity against human HCT116 cells at 15 ug by disk diffusion assay; type: functional; how it was run: as §1
[7] = Cytotoxicity against human CFU-GM cells at 60 ug by disk diffusion assay; type: functional; how it was run: as §1
[8] = Cytotoxicity against human H125M cells at 15 ug by disk diffusion assay; type: functional; how it was run: as §1
L1210 [9] = test: Cytotoxicity against mouse L1210 cells at 60 ug by disk diffusion assay; type: functional; how it was run: as §1
MC-38 [10] = test: Cytotoxicity against mouse Colon 38 cells at 3.75 ug by disk diffusion assay; type: functional; how it was run: as §1
[11] = Inhibition of bovine heart mitochondrial complex1 activity; parameters: species or system Bos taurus
How it was run: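 Bovine heart submitochondrial particles, 15 µg/mL, in 0.25 M sucrose, 1 mM MgCl2, 50 mM phosphate pH 7.5. Inhibitor added at various concentrations and equilibrated 5 min. Reaction started with 150 µM NADH and followed spectrophotometrically at 340 nm. IC50 derived.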

L1210 [12] = test: Cytotoxicity against mouse L1210 cells at 3.75 ug by disk diffusion assay; type: functional; how it was run: as §1
[13] = Cytotoxicity against human CFU-GM cells at 3.75 ug by disk diffusion assay; type: functional; how it was run: as §1
CCRF-CEM [14] = test: Cytotoxicity against human CEM cells at 15 ug by disk diffusion assay; type: functional; how it was run: as §1
[15] = Cytotoxicity against human CFU-GM cells at 15 ug by disk diffusion assay; type: functional; how it was run: as §1
HCT-116 [16] = test: Cytotoxicity against human HCT116 cells; type: functional, cell-based
L1210 [17] = test: Cytotoxicity against mouse L1210 cells at 15 ug by disk diffusion assay; type: functional; how it was run: as §1
MC-38 [18] = test: Cytotoxicity against mouse Colon 38 cells at 30 ug by disk diffusion assay; type: functional; how it was run: as §1
[19] = Cytotoxicity against human CFU-GM cells at 0.3 ug by disk diffusion assay; type: functional; how it was run: as §1
L1210 [20] = test: Cytotoxicity against mouse L1210 cells at 3 ug by disk diffusion assay; type: functional; how it was run: as §1
MC-38 [21] = test: Cytotoxicity against mouse Colon 38 cells at 3 ug by disk diffusion assay; type: functional; how it was run: as §1
HCT-116 [22] = test: Cytotoxicity against human HCT116 cells at 30 ug by disk diffusion assay; type: functional; how it was run: as §1
L1210 [23] = test: Cytotoxicity against mouse L1210 cells at 30 ug by disk diffusion assay; type: functional; how it was run: as §1
MC-38 [24] = test: Cytotoxicity against mouse Colon 38 cells at 0.3 ug by disk diffusion assay; type: functional; how it was run: as §1
[25] = Cytotoxicity against human H125M cells at 30 ug by disk diffusion assay; type: functional; how it was run: as §1
[26] = Cytotoxicity against human CFU-GM cells at 30 ug by disk diffusion assay; type: functional; how it was run: as §1
[27] = Cytotoxicity against human CFU-GM cells at 3 ug by disk diffusion assay; type: functional; how it was run: as §1
L1210 [28] = test: Cytotoxicity against mouse L1210 cells at 0.3 ug by disk diffusion assay; type: functional; how it was run: as §1
CCRF-CEM [29] = test: Cytotoxicity against human CEM cells at 30 ug by disk diffusion assay; type: functional; how it was run: as §1
[30] = Cytotoxicity against human H125M cells at 60 ug by disk diffusion assay; type: functional; how it was run: as §1

Row | Structure (SMILES) | inhibition zone (IZ) (L1210 [1]) | inhibition zone (IZ) (MC-38 [2]) | inhibition zone (IZ) [3] | inhibition zone (IZ) (MC-38 [4]) | inhibition zone (IZ) (MC-38 [5]) | inhibition zone (IZ) (HCT-116 [6]) | inhibition zone (IZ) [7] | inhibition zone (IZ) [8] | inhibition zone (IZ) (L1210 [9]) | inhibition zone (IZ) (MC-38 [10]) | IC50 [11] | inhibition zone (IZ) (L1210 [12]) | inhibition zone (IZ) [13] | inhibition zone (IZ) (CCRF-CEM [14]) | inhibition zone (IZ) [15] | IC50 (HCT-116 [16]) | inhibition zone (IZ) (L1210 [17]) | other results
1 | CCCCCCCCCC[C@@H](O)[C@H]1CC[C@@H]([C@@H]2CC[C@H]([C@H](O)CCCCCCCCCC[C@@H](O)CC3=C[C@H](C)OC3=O)O2)O1 | 150 Zone units | 550 Zone units | 450 Zone units | 800 Zone units | 800 Zone units | 500 Zone units | 650 Zone units | 350 Zone units | 450 Zone units | 750 Zone units | 7.5 nM | 150 Zone units | 500 Zone units | 0 Zone units | 300 Zone units | 18 nM | 100 Zone units | 
2 | CCCCCCC[C@H](O)CC[C@H](O)[C@H]1CC[C@H]([C@H]2CC[C@H]([C@@H](O)CCCCCCCCCC[C@@H](O)CC3=C[C@H](C)OC3=O)O2)O1 | 100 Zone units | 750 Zone units | 450 Zone units | >1000 Zone units | 900 Zone units | 600 Zone units | 750 Zone units | 550 Zone units | 600 Zone units | 850 Zone units |  | 400 Zone units | 450 Zone units | 150 Zone units | 300 Zone units |  | 300 Zone units | 
3 | CCCCCCCCCC[C@H](O)[C@H]1CC[C@@H]([C@@H]2CC[C@H]([C@@H](O)CCCCCCCCCC[C@@H](O)CC3=C[C@H](C)OC3=O)O2)O1 | 100 Zone units | 700 Zone units | 550 Zone units | 800 Zone units | 900 Zone units | 550 Zone units | 700 Zone units | 400 Zone units | 650 Zone units | 800 Zone units | 5 nM | 250 Zone units | 600 Zone units | 0 Zone units | 250 Zone units | 0.69 nM | 200 Zone units | 
4 | CCCCCCC[C@H](O)CC[C@H](O)[C@H]1CC[C@H]([C@H]2CC[C@H]([C@H](O)CCCCCCCCCC[C@@H](O)CC3=C[C@H](C)OC3=O)O2)O1 | 150 Zone units | 600 Zone units | 500 Zone units | 900 Zone units | 950 Zone units | 600 Zone units | 700 Zone units | 100 Zone units | 700 Zone units | 750 Zone units |  | 350 Zone units | 550 Zone units | 0 Zone units | 400 Zone units |  | 250 Zone units | 
5 | CCCCCCCCCC[C@@H](O)[C@H]1CC[C@@H]([C@@H]2CC[C@@H]([C@H](O)CCCCCCCCCC[C@@H](O)CC3=C[C@H](C)OC3=O)O2)O1 |  |  |  |  |  |  |  |  |  |  | 2 nM |  |  |  |  |  |  | inhibition zone (IZ) (MC-38 [18]): 850 Zone units; inhibition zone (IZ) [19]: 450 Zone units; inhibition zone (IZ) (L1210 [20]): 200 Zone units; inhibition zone (IZ) (MC-38 [21]): 700 Zone units; inhibition zone (IZ) (HCT-116 [22]): 500 Zone units; inhibition zone (IZ) (L1210 [23]): 300 Zone units; inhibition zone (IZ) (MC-38 [24]): 450 Zone units; inhibition zone (IZ) [25]: 500 Zone units; inhibition zone (IZ) [26]: 650 Zone units; inhibition zone (IZ) [27]: 550 Zone units; inhibition zone (IZ) (L1210 [28]): 100 Zone units; inhibition zone (IZ) (CCRF-CEM [29]): 200 Zone units
6 | C[C@H]1C=C(C[C@H](O)CCCCCCCCCC[C@@H](O)[C@H]2CC[C@H]([C@H]3CC[C@H]([C@H](O)CCCCCCCCCCO)O3)O2)C(=O)O1 |  |  |  |  |  |  |  |  |  |  |  |  |  |  |  |  |  | inhibition zone (IZ) (MC-38 [18]): 800 Zone units; inhibition zone (IZ) [19]: 450 Zone units; inhibition zone (IZ) (L1210 [20]): 100 Zone units; inhibition zone (IZ) (MC-38 [21]): 600 Zone units; inhibition zone (IZ) (HCT-116 [22]): 600 Zone units; inhibition zone (IZ) (L1210 [23]): 200 Zone units; inhibition zone (IZ) (MC-38 [24]): 450 Zone units; inhibition zone (IZ) [25]: 500 Zone units; inhibition zone (IZ) [26]: 650 Zone units; inhibition zone (IZ) [27]: 550 Zone units; inhibition zone (IZ) (L1210 [28]): 50 Zone units; inhibition zone (IZ) (CCRF-CEM [29]): 150 Zone units
7 | CCCCCCCCCC[C@H](O)[C@H]1CC[C@H]([C@H]2CC[C@H]([C@@H](O)CCCCCCCCCC[C@@H](O)CC3=C[C@H](C)OC3=O)O2)O1 | 100 Zone units | 700 Zone units |  | 800 Zone units | 800 Zone units | 600 Zone units |  | 450 Zone units | 800 Zone units | 800 Zone units | 9 nM | 400 Zone units |  | 150 Zone units |  | 0.45 nM | 150 Zone units | 
8 | CCCCCCCCCC[C@@H](O)[C@@H]1CC[C@@H]([C@@H]2CC[C@@H]([C@H](O)CCCCCCCCCC(O)CC3=CC(C)OC3=O)O2)O1 (stereo partly specified) [BULLATACIN] | 150 Zone units | 650 Zone units | 450 Zone units | 1000 Zone units | 850 Zone units | 650 Zone units | 700 Zone units |  | 550 Zone units | 800 Zone units | 2.5 nM | 250 Zone units | 450 Zone units | 100 Zone units | 550 Zone units | 1.4 nM | 200 Zone units | inhibition zone (IZ) [30]: 400 Zone units
9 | CCCCCCCCCC[C@@H](O)[C@H]1CC[C@@H]([C@H]2CC[C@H]([C@H](O)CCC[C@H](O)CCCCCCCC3=C[C@H](C)OC3=O)O2)O1 [TRILOBIN] | 100 Zone units | 600 Zone units | 400 Zone units | 950 Zone units | 800 Zone units | 450 Zone units | 550 Zone units | 350 Zone units | 850 Zone units | 800 Zone units |  | 200 Zone units | 500 Zone units | 100 Zone units | 350 Zone units |  | 200 Zone units | 
10 | CCCCCCCCCC[C@H](O)[C@H]1CC[C@@H]([C@@H]2CC[C@H]([C@H](O)CCCCCCCCCC[C@@H](O)CC3=C[C@H](C)OC3=O)O2)O1 [rolliniastatin-1] | 100 Zone units | 700 Zone units | 400 Zone units | 900 Zone units | 1000 Zone units | 600 Zone units | 750 Zone units | 600 Zone units | 600 Zone units | 800 Zone units | 3 nM | 250 Zone units | 400 Zone units | 0 Zone units | 350 Zone units | 0.22 nM | 200 Zone units | 
